Legend:
Homo sapiens = organism: Homo sapiens; test: Antiangiogenic activity in VEGF-induced HLMEC assessed as sprouts per bead at 1.3 uM after 24 hrs by sprouting assay; assay type: functional
In short: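 HLMEC seeded on cytodex-3 microcarrier beads and embedded in 3D fibrinogen gel with 20 ng/mL VEGF plus compound at a final 1.3 or 2.6 µM (from 1 mM DMSO stock). Gel polymerised with 0.65 U/mL thrombin and overlaid with MCDB131, 5% FCS, 5% human serum and 200 U/mL Trasylol. Negative control: gel without growth factors. After 24 h, fixed in 1% PFA; sprouts per 50 beads counted microscopically. Triplicates per condition, n = 9 experiments.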

[1] = target: Vascular endothelial growth factor receptor 2 (Homo sapiens, UniProt P35968); test: Inhibition of human recombinant VEGFR2
In short: (§1)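 Recombinant human tyrosine kinases (EPHB4, TIE2, VEGF-R2, VEGF-R3), expressed in Sf9 insect cells as GST- or His-fusions, with poly(Glu,Tyr) 4:1 as substrate. Conditions: 1 µM [γ-33P]ATP, pH 7.5 HEPES buffer with Mg/Mn, DTT and vanadate, 30 °C for 80 min, 1% DMSO. Ten concentrations were tested and IC50 came from scintillation counting of incorporated 33P.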

[2] = target: T1, Receptor-type tyrosine-protein kinase FLT3 (Homo sapiens, UniProt P36888); test: Inhibition of human recombinant FLT3
T1 sequence (P36888 whole entry): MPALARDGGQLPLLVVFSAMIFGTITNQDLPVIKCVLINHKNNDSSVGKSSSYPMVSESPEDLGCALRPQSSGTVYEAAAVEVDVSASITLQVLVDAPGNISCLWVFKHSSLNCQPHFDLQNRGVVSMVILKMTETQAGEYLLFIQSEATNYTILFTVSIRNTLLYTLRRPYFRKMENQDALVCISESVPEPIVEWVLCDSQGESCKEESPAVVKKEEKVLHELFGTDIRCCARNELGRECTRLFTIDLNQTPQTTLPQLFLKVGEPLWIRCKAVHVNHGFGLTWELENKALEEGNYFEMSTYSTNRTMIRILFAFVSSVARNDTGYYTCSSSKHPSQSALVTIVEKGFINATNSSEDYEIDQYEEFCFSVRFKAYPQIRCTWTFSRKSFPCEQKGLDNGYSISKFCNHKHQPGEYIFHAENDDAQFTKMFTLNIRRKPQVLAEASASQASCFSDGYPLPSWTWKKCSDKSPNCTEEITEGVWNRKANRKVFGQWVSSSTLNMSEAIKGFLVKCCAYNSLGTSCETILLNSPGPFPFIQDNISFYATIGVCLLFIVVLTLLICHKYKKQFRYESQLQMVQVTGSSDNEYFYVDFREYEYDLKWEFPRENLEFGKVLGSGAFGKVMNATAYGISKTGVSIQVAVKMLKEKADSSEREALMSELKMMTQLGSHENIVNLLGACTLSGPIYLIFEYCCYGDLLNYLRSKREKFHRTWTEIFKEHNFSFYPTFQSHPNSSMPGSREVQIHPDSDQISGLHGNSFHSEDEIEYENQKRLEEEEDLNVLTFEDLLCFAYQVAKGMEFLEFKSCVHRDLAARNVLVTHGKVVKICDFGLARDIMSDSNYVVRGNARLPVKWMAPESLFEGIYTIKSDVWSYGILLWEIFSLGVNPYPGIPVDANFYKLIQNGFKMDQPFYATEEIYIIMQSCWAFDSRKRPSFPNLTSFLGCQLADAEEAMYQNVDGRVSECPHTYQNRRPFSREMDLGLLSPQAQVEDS
In short: (§2)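 Human kinases expressed in Sf9 cells via baculovirus as GST or His fusions and affinity purified. 33PanQinase assay in 60 mM HEPES-NaOH pH 7.5, 3 mM MgCl2, 3 mM MnCl2, 3 µM orthovanadate, 1.2 mM DTT, 1 µM [γ-33P]ATP, 1% DMSO; 30 °C, 80 min. Substrates: poly(Glu,Tyr) 4:1 for ERBB2, IGF1-R and SRC; poly(Ala,Glu,Lys,Tyr) 6:2:5:1 for FLT3. IC50 from 10 concentrations by scintillation counting.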

[3] = target: Vascular endothelial growth factor receptor 3 (Homo sapiens, UniProt P35916); test: Inhibition of human recombinant VEGFR3; in short: as §1
Focal adhesion kinase 1 = Focal adhesion kinase 1 (Homo sapiens, UniProt Q05397); test: Inhibition of human recombinant FAK
Angiopoietin-1 receptor = Angiopoietin-1 receptor (Homo sapiens, UniProt Q02763); test: Inhibition of human recombinant TIE2; in short: as §1
[4] = target: Proto-oncogene tyrosine-protein kinase Src (Homo sapiens, UniProt P12931); test: Inhibition of human recombinant SRC; in short: as §2
[5] = target: T2, Serine/threonine-protein kinase PLK4 (Homo sapiens, UniProt O00444); test: Inhibition of human recombinant SAK
T2 sequence (O00444 whole entry): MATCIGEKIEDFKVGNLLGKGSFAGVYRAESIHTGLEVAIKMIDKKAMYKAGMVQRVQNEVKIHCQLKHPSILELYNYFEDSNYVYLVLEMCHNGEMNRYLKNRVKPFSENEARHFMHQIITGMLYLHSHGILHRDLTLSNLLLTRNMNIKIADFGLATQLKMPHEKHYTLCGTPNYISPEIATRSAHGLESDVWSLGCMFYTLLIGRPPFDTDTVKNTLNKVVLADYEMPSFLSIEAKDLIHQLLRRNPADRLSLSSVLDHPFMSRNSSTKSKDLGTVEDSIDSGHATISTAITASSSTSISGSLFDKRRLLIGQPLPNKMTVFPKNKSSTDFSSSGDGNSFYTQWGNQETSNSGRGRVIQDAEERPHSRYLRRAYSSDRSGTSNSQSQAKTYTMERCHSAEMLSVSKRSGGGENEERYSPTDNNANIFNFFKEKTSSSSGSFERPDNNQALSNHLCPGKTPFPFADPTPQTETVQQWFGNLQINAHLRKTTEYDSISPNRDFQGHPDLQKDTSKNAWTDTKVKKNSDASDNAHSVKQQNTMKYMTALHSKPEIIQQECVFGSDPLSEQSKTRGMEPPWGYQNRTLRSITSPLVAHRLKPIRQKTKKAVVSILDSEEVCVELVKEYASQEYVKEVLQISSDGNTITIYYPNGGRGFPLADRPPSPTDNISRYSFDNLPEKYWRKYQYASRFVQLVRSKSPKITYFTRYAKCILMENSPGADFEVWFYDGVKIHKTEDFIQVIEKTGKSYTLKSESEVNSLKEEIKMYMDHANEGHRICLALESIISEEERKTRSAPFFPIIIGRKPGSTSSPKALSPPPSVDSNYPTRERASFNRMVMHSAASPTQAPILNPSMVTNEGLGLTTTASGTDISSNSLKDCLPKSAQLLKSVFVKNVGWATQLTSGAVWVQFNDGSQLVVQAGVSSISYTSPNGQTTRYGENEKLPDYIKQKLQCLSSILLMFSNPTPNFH
In short: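 Human kinase expressed from cDNA in Sf9 cells (baculovirus) as GST- or His-tagged protein, affinity-purified. 10 compound concentrations, 1% DMSO final, 30 °C for 80 min. Stopped with H₃PO₄, 33P incorporation counted, IC50 derived.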

[6] = target: T3, NUAK family SNF1-like kinase 1 (Homo sapiens, UniProt O60285); test: Inhibition of human recombinant ARK5
T3 sequence (O60285 whole entry): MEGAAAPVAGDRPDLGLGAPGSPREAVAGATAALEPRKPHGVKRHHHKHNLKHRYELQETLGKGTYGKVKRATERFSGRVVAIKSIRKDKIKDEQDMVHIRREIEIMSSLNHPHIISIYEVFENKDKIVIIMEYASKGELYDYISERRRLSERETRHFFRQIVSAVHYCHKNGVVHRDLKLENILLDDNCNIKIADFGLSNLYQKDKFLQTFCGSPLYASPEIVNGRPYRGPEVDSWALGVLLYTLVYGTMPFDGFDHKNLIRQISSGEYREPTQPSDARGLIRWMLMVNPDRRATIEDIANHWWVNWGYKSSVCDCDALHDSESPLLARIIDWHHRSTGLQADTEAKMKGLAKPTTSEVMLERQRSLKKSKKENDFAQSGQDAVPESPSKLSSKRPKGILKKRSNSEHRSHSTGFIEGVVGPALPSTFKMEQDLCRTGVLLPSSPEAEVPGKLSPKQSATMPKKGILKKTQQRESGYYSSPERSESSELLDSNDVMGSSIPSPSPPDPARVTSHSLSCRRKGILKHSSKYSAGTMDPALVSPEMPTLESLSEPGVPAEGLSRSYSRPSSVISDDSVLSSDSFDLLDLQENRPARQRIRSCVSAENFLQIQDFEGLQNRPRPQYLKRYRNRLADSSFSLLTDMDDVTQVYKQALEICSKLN
In short: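 Human ARK5 made in Sf9 cells by baculovirus (GST- or His-tagged, affinity-purified) and read by autophosphorylation in a 33PanQinase radiometric assay. Buffer: 60 mM HEPES-NaOH pH 7.5, 3 mM MgCl2, 3 mM MnCl2, 3 µM orthovanadate, 1.2 mM DTT, PEG20000 and 1 µM [γ-33P]ATP.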

Aurora kinase A = target: T4, Aurora kinase A (Homo sapiens, UniProt O14965); test: Inhibition of human recombinant Aurora A
T4 sequence (O14965 whole entry): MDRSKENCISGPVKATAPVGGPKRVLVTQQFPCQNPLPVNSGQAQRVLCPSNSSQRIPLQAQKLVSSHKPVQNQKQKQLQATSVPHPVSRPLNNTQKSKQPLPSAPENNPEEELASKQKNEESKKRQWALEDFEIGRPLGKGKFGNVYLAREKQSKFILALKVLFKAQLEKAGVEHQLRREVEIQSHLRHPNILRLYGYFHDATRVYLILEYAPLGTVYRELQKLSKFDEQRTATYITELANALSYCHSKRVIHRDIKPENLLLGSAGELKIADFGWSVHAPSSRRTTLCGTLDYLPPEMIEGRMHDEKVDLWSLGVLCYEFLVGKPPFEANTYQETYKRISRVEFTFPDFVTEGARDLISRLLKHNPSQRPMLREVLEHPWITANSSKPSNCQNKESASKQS
In short: (§3)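 Aurora-A or Aurora-B, human cDNA expressed in Sf9 cells as tagged recombinant protein, phosphorylating Tetra(LRRWSLG). Reactions used 60 mM HEPES pH 7.5, Mg2+/Mn2+ (3 mM each), 1.2 mM DTT, vanadate and 1 µM [γ-33P]ATP, ran 80 min at 30 °C and were stopped with 2% H3PO4.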

[7] = target: Cyclin-dependent kinase 2 (Homo sapiens, UniProt P24941); test: Inhibition of human recombinant CDK2/cyclin A
In short: (§4)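 Human kinases expressed in Sf9 cells by baculovirus as GST or His fusions and affinity purified. Radiometric 33PanQinase assay: 60 mM HEPES-NaOH pH 7.5, 3 mM MgCl2, 3 mM MnCl2, 3 µM orthovanadate, 1.2 mM DTT, 1 µM [γ-33P]ATP, 50-400 ng enzyme, 1% DMSO; 30 °C, 80 min. Substrates: B-Raf-VE, MEK1 KM; CDK2/CycA, histone H1; CK2-A1, casein; COT, autophosphorylation. IC50 from 10 concentrations; 33Pi incorporation by scintillation.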

[8] = target: Cyclin-dependent kinase 4/cyclin D1 (Homo sapiens, UniProt P11802); test: Inhibition of human recombinant CDK4/cyclin D1; assay type: protein-complex assay
In short: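 CDK4/CycD1 (human, baculovirus/Sf9, affinity-purified) with Rb-CTF as substrate. The radiometric FlashPlate assay held 1 µM [γ-33P]ATP in HEPES-NaOH pH 7.5 with 3 mM MgCl2 and 3 mM MnCl2.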

[9] = target: Mitogen-activated protein kinase kinase kinase 8 (Homo sapiens, UniProt P41279); test: Inhibition of human recombinant COT; in short: as §4
Insulin receptor = Insulin receptor (Homo sapiens, UniProt P06213); test: Inhibition of human recombinant INS-R
[10] = target: Receptor tyrosine-protein kinase erbB-2 (Homo sapiens, UniProt P04626); test: Inhibition of human recombinant ERBB2; in short: as §2
Aurora kinase B = Aurora kinase B (Homo sapiens, UniProt Q96GD4); test: Inhibition of human recombinant Aurora B; in short: as §3
Aurora kinase B, sequence (Q96GD4 whole entry): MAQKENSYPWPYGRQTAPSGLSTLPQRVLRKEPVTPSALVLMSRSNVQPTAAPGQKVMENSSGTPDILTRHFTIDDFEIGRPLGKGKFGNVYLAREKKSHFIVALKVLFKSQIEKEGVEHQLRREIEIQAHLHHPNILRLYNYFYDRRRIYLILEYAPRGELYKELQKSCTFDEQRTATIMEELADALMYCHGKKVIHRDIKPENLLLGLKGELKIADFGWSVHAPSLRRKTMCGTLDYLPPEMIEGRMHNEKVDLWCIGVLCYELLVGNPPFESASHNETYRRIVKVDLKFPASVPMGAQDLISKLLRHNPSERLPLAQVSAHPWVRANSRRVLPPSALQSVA

Focal adhesion kinase 1, sequence (Q05397 whole entry): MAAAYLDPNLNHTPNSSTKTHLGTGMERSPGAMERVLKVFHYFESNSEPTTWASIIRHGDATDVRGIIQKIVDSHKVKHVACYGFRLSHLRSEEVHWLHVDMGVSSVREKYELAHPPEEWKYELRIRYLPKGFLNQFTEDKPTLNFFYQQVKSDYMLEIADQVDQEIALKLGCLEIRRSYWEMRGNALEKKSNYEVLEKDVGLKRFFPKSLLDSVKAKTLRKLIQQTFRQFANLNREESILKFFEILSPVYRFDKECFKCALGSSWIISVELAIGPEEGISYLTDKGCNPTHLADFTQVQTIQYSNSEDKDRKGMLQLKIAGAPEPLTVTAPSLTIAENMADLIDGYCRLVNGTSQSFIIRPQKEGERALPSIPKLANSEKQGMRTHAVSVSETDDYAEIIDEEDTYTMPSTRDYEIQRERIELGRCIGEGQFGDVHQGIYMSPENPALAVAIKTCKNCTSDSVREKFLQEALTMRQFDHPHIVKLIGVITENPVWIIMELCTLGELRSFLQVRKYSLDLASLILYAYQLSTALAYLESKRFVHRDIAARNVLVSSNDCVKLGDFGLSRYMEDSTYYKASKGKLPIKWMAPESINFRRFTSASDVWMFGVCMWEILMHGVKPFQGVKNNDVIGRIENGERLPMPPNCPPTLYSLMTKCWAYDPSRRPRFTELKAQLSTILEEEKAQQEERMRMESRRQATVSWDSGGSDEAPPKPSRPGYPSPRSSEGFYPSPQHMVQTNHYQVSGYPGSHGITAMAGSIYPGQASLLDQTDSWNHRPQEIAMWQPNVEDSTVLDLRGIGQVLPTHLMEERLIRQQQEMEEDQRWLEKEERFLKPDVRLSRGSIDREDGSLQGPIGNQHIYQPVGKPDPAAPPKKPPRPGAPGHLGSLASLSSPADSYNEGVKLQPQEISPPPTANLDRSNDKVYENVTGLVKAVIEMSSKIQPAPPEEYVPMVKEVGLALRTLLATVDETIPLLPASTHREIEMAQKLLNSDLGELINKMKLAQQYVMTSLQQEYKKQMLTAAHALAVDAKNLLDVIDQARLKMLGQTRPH
Proto-oncogene tyrosine-protein kinase Src, sequence (P12931 2-536 limits assumed): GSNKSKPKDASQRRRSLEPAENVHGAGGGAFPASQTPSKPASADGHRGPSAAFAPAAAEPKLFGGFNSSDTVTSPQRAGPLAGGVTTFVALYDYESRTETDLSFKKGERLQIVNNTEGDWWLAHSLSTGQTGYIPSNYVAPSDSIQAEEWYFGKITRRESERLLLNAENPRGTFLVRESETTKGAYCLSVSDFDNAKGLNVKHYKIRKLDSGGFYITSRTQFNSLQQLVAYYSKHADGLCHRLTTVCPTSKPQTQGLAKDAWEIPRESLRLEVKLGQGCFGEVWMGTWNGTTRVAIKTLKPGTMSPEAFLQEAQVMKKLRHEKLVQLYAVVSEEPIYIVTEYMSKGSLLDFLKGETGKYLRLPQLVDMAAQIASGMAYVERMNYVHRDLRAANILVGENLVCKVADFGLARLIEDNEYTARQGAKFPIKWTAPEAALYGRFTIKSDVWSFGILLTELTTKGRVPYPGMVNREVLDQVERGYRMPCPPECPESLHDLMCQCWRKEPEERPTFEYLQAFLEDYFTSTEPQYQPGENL
Vascular endothelial growth factor receptor 3, sequence (P35916 whole entry): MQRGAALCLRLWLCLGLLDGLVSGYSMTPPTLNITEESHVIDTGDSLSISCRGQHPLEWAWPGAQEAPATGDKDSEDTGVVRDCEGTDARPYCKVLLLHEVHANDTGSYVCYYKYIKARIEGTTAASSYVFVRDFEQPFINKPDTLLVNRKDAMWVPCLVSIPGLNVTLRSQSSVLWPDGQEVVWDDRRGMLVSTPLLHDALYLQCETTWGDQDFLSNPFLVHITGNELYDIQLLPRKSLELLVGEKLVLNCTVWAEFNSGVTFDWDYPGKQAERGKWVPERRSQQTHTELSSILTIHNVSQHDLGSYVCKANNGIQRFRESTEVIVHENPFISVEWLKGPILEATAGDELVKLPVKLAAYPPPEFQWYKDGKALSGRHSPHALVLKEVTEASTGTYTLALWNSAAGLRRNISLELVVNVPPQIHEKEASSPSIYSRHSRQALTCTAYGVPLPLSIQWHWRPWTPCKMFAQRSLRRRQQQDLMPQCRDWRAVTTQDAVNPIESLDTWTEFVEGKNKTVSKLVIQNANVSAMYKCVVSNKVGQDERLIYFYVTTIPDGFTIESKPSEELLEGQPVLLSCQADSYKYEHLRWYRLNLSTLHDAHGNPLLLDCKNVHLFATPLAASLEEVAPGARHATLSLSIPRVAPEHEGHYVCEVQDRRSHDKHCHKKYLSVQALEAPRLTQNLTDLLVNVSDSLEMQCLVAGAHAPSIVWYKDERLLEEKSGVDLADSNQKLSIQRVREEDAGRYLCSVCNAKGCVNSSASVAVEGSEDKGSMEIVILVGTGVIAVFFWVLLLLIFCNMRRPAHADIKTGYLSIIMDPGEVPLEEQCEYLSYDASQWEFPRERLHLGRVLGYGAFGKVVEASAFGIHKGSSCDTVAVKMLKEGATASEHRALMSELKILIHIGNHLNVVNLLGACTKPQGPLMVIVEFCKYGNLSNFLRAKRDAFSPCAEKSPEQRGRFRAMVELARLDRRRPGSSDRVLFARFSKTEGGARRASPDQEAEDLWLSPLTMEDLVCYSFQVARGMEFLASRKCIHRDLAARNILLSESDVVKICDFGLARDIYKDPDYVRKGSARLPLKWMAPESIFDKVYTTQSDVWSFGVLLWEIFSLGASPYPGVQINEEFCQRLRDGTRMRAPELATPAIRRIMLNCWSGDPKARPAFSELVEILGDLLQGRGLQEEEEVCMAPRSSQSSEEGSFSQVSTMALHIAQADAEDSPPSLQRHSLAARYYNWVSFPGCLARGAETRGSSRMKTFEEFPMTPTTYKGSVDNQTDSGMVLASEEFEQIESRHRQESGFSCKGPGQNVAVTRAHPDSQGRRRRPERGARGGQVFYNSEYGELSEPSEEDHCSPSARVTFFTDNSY
Vascular endothelial growth factor receptor 2, sequence (P35968 whole entry, the tested form may be a part): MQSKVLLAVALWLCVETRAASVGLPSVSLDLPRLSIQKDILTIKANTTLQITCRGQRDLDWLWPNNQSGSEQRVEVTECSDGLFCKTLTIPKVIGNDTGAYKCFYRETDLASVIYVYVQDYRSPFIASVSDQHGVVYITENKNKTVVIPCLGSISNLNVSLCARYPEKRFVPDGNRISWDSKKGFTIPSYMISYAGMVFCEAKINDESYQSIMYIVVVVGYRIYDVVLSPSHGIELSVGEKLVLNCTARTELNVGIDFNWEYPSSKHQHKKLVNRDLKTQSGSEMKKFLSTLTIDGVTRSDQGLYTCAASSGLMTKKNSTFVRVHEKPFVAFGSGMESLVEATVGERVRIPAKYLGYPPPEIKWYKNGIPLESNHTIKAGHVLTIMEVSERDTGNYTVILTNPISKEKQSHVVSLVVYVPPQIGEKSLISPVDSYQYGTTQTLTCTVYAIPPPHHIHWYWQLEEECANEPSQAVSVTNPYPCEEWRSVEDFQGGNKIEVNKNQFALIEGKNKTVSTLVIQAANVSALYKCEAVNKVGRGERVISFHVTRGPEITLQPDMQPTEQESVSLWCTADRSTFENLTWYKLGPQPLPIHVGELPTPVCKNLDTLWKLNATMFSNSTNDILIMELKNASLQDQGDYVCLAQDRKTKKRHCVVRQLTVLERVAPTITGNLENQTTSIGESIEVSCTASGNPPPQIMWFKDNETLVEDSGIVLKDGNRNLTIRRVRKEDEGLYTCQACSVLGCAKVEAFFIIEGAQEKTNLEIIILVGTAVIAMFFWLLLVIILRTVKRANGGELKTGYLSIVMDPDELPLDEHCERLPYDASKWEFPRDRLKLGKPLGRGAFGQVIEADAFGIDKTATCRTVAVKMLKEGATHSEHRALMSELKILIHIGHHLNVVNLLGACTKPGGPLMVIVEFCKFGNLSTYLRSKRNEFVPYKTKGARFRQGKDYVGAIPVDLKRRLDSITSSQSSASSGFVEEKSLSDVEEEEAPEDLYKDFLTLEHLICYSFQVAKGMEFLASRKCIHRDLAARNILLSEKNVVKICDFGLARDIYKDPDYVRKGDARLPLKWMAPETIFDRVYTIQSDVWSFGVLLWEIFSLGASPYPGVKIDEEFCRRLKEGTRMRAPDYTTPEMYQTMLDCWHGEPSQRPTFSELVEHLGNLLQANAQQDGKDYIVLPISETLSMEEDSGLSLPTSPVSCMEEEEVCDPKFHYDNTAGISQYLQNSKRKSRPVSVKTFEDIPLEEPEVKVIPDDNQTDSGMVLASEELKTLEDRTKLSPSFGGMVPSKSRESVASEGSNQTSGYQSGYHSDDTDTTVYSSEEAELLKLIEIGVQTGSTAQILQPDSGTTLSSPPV

## COCn1cc(C2=C(c3cc(OC)c(OC)c(OC)c3)C(=O)NC2)c2ccccc21
Homo sapiens
  inhibition: 42%
[1]
  IC50: 2.3 µM
[2]
  IC50: 25 µM
[3]
  IC50: 3.2 µM
Focal adhesion kinase 1
  IC50: 35 µM
Angiopoietin-1 receptor
  IC50: 25 µM

## COc1cc(C2=C(c3c[nH]c4ccccc34)C(O)NC2=O)cc(OC)c1OC (configuration not stated)
[1]
  IC50: 5.9 µM
[2]
  IC50: 44 µM
[3]
  IC50: 3.4 µM

## COc1ccc(C2=C(c3cn(C)c4ccccc34)C(=O)NC2)cc1
[4]
  IC50: 39 µM
[1]
  IC50: 31 µM
[5]
  IC50: 46 µM
[2]
  IC50: 14 µM
[3]
  IC50: 18 µM
Angiopoietin-1 receptor
  IC50: 48 µM
[6]
  IC50: 3.6 µM

## COc1cc(C2=C(c3cn(COC(C)C)c4ccccc34)CNC2=O)cc(OC)c1OC
[4]
  IC50: 29 µM
[1]
  IC50: 5.2 µM
[5]
  IC50: 44 µM
Aurora kinase A
  IC50: 33 µM
[3]
  IC50: 5.3 µM
Focal adhesion kinase 1
  IC50: 27 µM
Angiopoietin-1 receptor
  IC50: 11 µM

## COc1cc(C2=C(c3cn(COc4ccccc4)c4ccccc34)CNC2=O)cc(OC)c1OC
[7]
  IC50: 20 µM
Homo sapiens
  inhibition: 41%
[1]
  IC50: 1.5 µM
[5]
  IC50: 9 µM
[8]
  IC50: 44 µM
[9]
  IC50: 40 µM
Aurora kinase A
  IC50: 6.5 µM
[3]
  IC50: 2.5 µM
Insulin receptor
  IC50: 44 µM
[10]
  IC50: 37 µM
Aurora kinase B
  IC50: 20 µM
Focal adhesion kinase 1
  IC50: 43 µM
Angiopoietin-1 receptor
  IC50: 1.7 µM

## COc1cc(C2=C(c3cn(CC4COC(C)(C)O4)c4ccccc34)CNC2=O)cc(OC)c1OC (configuration not stated)
[1]
  IC50: 8 µM
[5]
  IC50: 23 µM
[3]
  IC50: 3.2 µM
Angiopoietin-1 receptor
  IC50: 31 µM

## CCOCn1cc(C2=C(c3cc(OC)c(OC)c(OC)c3)C(=O)NC2)c2ccccc21
[4]
  IC50: 40 µM
[1]
  IC50: 5.3 µM
[5]
  IC50: 35 µM
Aurora kinase A
  IC50: 29 µM
[3]
  IC50: 3.6 µM
Focal adhesion kinase 1
  IC50: 28 µM
Angiopoietin-1 receptor
  IC50: 24 µM
